Results pooled from the literature.
Each line is one published result; the experiments were not run side by side.
Target: Microtubule-associated serine/threonine-protein kinase 1 (MAST1, Homo sapiens, UniProt Q9Y2H9)

read-out	method	tested at	remaining binding [%]	SMILES
binding		1 µM	100	CC1CCCN1c1nccc(-c2cnn3ncccc23)n1 (stereo not drawn)
cell-free assay	competition with immobilised ligand	1 µM	100	COc1ccc2c(c1)O[C@H](c1ccc(OC)c(OC)c1)C[C@@H]2NC(=O)C1(c2ccc3c(c2)OC(F)(F)O3)CC1
binding	competition with immobilised ligand	1 µM	100	COc1cnc(Nc2cccc(S(N)(=O)=O)c2)nc1N1CCN(c2ccccc2)C(=O)C1
binding	competition with immobilised ligand	0.1 µM	40	C[C@@H](c1ccc(-n2cnc3c(N)ncnc32)cc1)N1CCc2nn(C)c(Cc3ccccc3)c2C1=O
binding		1 µM	96	CN(C)c1ncc(F)c(-c2cnn3ncccc23)n1
cell-free assay	competition with immobilised ligand	1 µM	94	CCC(=O)N[C@@H]1CC[C@H](C(=O)N(C)c2ccc(-c3nc4ccccc4o3)cc2)C1
binding		1 µM	100	N[C@@H]1CCN(c2nccc(-c3cnn4ncccc34)n2)C1
cell-free assay	competition with immobilised ligand	1 µM	87	CC(=O)N1CCC(c2ccc(C(=O)NC3=NCCN3)cc2C(F)(F)F)CC1
cell-free assay	competition with immobilised ligand	5 µM	51	FC(F)(F)Oc1cccc(-c2cnc3ccc(-c4ccncc4)nn23)c1
binding	competition with immobilised ligand	1 µM	55	Cc1cnc(Nc2ccc(C(=O)N3CCC(N4CCCC4)CC3)cc2)nc1-c1cc2ccccc2s1
binding		1 µM	100	Cc1cnn2ncc(-c3ccnc(N(C)C)n3)c2c1
binding	competition with immobilised ligand	1 µM	100	O=C(Nc1c[nH]nc1C(=O)NC1CCNCC1)c1cc(F)cc(F)c1
binding		1 µM	99	COc1ccnn2ncc(-c3ccnc(N(C)C)n3)c12
cell-free assay	competition with immobilised ligand	0.1 µM	100	CS(=O)(=O)N1CCCC(NC(=O)[C@H](CCC2CCCCC2)NC(=O)c2ccc(CNc3ncnc4c3nnn4-c3ccccc3)cc2)C1 (stereo partly drawn)
binding	competition with immobilised ligand	1 µM	62	Nc1ncc2c(n1)-c1c([nH]c3ccc(C#CC4CC4)cc13)CCCC2
cell-free assay	competition with immobilised ligand	1 µM	58	O=C(Nc1cccnn1)N1CC(C/C=C/c2cncc(Oc3ccc(C(F)(F)F)cn3)n2)C1
binding		1 µM	82	C[C@H]1CCN(c2nccc(-c3cnn4ncccc34)n2)C1
binding	competition with immobilised ligand	1 µM	63	O=C(NCCCN1CCOCC1)c1ccc(Nc2ncc(Cl)c(-c3ccc(Cl)s3)n2)cc1
binding	competition with immobilised ligand	10 µM	95	c1cncc(-c2cccc(Nc3nccc(NC4CCCCC4)n3)c2)c1
binding	competition with immobilised ligand	1 µM	52	O=C(c1ccc(Nc2ncc(Cl)c(-c3cc4ccccc4s3)n2)cc1)N1CCC(N2CCCC2)CC1
cell-free assay	competition with immobilised ligand	1 µM	100	COc1ccc2cc(OCC3(C(=O)O)CN(C(=O)c4ccc(F)cc4)C3)ccc2c1
